Data taken from ChEMBL document CHEMBL5380787, “Optimized M24B Aminopeptidase Inhibitors for CARD8 Inflammasome Activation” (J Med Chem, 2023).
Active and inactive are the calls of the source. No cut-off for these calls is given here.

Experiments:
RAW264.7 = assay: Induction of pyroptosis in mouse RAW264.7 cells expressing NLRP1B allele 1 assessed as LDH release at 20 uM incubated for 24 hrs; assay type: functional, cell-based
Method in brief: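 RAW264.7 cells, grown in DMEM with 10% FBS, plated at 5 × 10^5 cells/well and exposed to 20 μM compound for 24 h. Supernatant LDH was measured relative to a Triton X-100 lysis control; lysates were immunoblotted for GSDMD cleavage. n = 3.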

THP-1 [1] = assay: Induction of pyroptosis in DPP8/9 knockout human THP-1 cells assessed as LDH release at 20 uM incubated for 24 hrs; assay type: functional, cell-based
Method in brief: (§1)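 Cells (MV4;11, OCI-AML2 or THP-1; WT or the knockout named) plated at 5 × 10^5 cells/well and exposed to 20 μM compound for 24 h. LDH in the supernatant was measured relative to a Triton X-100 lysis control. For immunoblots, cells were washed in PBS, sonicated, protein-normalized, run on SDS-PAGE and probed for GSDMD cleavage. n = 3.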

OCI-AML2 [2] = assay: Induction of pyroptosis in CARD8 knockout human OCI-AML2 cells assessed as LDH release at 20 uM incubated for 24 hrs; assay type: functional, cell-based; method in brief: as §1
HEK-293T [3] = assay: Induction of pyroptosis in human HEK293T cells expressing CASP1 and GSDMD cotransfected with dTAG-CARD8ZUC and CARD8 FIIND S297A assessed as destabilization of DPP9-CARD8 ternary complex by measuring LDH release at 20 uM incubated for 6 hrs in presence of dTAG13; assay type: functional, cell-based
THP-1 [4] = assay: Induction of pyroptosis in human THP-1 cells assessed as LDH release at 20 uM incubated for 24 hrs; assay type: functional, cell-based; method in brief: as §1
Xaa-Pro aminopeptidase 1 = Xaa-Pro aminopeptidase 1 (Homo sapiens, UniProt Q9NQW7); assay: Inhibition of 6-His tagged XPNPEP1 (unknown origin) expressed in Escherichia coli Rosetta DE3 cells using H-Lys(abz)-Pro-Pro-pNA as substrate at 20 uM incubated for 60 mins by fluorescence based analysis relative to control
Xaa-Pro aminopeptidase 1, sequence (Q9NQW7 whole entry): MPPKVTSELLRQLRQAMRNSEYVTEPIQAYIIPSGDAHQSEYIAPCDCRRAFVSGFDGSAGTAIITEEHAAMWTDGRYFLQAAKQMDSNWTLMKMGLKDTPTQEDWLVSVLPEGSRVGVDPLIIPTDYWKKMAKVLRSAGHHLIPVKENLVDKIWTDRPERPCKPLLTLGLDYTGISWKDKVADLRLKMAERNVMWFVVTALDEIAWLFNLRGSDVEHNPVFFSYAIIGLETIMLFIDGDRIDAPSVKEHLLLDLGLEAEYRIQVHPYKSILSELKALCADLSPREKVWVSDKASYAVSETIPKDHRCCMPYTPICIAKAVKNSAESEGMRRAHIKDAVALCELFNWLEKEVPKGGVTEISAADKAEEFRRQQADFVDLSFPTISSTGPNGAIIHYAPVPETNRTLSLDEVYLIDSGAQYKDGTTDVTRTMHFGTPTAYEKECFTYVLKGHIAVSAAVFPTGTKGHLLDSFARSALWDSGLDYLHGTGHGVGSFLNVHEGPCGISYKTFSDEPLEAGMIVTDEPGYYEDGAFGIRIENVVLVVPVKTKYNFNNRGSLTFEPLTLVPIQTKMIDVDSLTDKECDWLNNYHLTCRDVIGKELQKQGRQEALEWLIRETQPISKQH
Method in brief: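 His6-tagged XPNPEP1 was expressed in E. coli Rosetta DE3 (IPTG, 16 h, 37 °C) and purified on TALON resin. Enzyme at 3.5 nM was exposed to compound, then H-Lys(abz)-Pro-Pro-pNA was added at 100 μM final. Fluorescence (Ex/Em 320/410) was followed for 60 min. Single-point inhibition used 20 μM; IC50 as mean ± SEM of three biological replicates.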

MV4-11 [5] = assay: Induction of cell death in CASP1 knockout human MV4-11 cells assessed as increase in PI uptake at 6.25 uM incubated for 6 hrs by PI staining based fluorescence analysis; assay type: functional
Method in brief: (§2)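 PI flux assay. 2 × 10^4 MV4;11 (WT, CARD8−/− or CASP1−/−) or OCI-AML2 cells in RPMI were given compound at 6.25 μM plus PI at 10 μM final. Fluorescence (Ex/Em 535/617 nm) was read every 5 min at 37 °C for 6 h, baseline-corrected to DMSO and normalized to the maximum response. n = 3.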

OCI-AML2 [6] = assay: Induction of pyroptosis in human OCI-AML2 cells assessed as GSDMD cleavage at 20 uM incubated for 24 hrs by immunoblot analysis; assay type: functional, cell-based; method in brief: as §1
OCI-AML2 [7] = assay: Induction of cell death in human OCI-AML2 cells assessed as reduction in cell viability incubated for 24 hrs by celltiter-glo assay; assay type: functional, cell-based
Method in brief: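 OCI-AML2 cells, WT or CARD8−/−, were grown in RPMI 1640 with 10% FBS and plated at 2000 cells/well. Compound was added over a range of concentrations for 24 h, and viability was then read by CellTiter-Glo luminescence. Means ± SEM, n = 3.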

T-cell = assay: Induction of pyroptosis in human T cells expressing CARD8 assessed as GSDMD cleavage at 20 uM incubated for 24 hrs by immunoblot analysis; assay type: functional, cell-based
Method in brief: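 Resting human primary T cells (>90% purity) were thawed and cultured in RPMI-1640 with 10% FBS and 30 U/mL IL-2. They were exposed to 20 μM compound for 24 h, lysed, and immunoblotted for GSDMD cleavage.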

THP-1 [8] = assay: Induction of pyroptosis in human THP-1 cells assessed as GSDMD cleavage at 20 uM incubated for 24 hrs by immunoblot analysis; assay type: functional, cell-based; method in brief: as §1
THP-1 [9] = assay: Induction of pyroptosis in PEPD knockout human THP-1 cells assessed as LDH release at 20 uM incubated for 24 hrs; assay type: functional, cell-based; method in brief: as §1
MV4-11 [10] = assay: Induction of cell death in human MV4-11 cells assessed as increase in PI uptake at 6.25 uM incubated for 6 hrs by PI staining based fluorescence analysis; assay type: functional; method in brief: as §2
BMDM = assay: Induction of pyroptosis in C57BL/6J mouse BMDM cells expressing NLRP1A and NLRP1B allele 2 assessed as GSDMD clevage at 20 uM incubated for 24 hrs by immunoblot analysis; assay type: functional, cell-based
Method in brief: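 Bone marrow cells from femurs and tibias of 7–12-week-old C57BL/6J mice were RBC-lysed and differentiated for 6 days at 37 °C in DMEM with 10% FBS and 15–20% L-cell medium, then replated. Cells were exposed to 20 μM compound for 24 h. Read-outs were LDH release against a lysis control and GSDMD immunoblot.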

THP-1 [11] = assay: Induction of pyroptosis in PEPD knockout human THP-1 cells assessed as GSDMD clevage at 20 uM incubated for 24 hrs by immunoblot analysis; assay type: functional, cell-based; method in brief: as §1
THP-1 [12] = assay: Induction of pyroptosis in PEPD/XPNPEP1 knockout human THP-1 cells assessed as GSDMD clevage at 20 uM incubated for 24 hrs by immunoblot analysis; assay type: functional, cell-based; method in brief: as §1
MV4-11 [13] = assay: Cytotoxicity against CASP1 knockout human MV4-11 cells assessed as reduction in cell viability incubated for 24 hrs by celltiter-glo assay; assay type: functional, cell-based; settings: MV4-11, 24 h
Method in brief: (§3)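 MV4;11 cells (WT or CASP1−/−), grown in RPMI 1640 with 10% FBS at 37 °C, 5% CO2, plated 2000 cells/well, dosed by pintool across 100 μM to 15.2 nM in three-fold steps for 24 h. Viability by CellTiter-Glo luminescence after 2 min shaking and 10 min at 25 °C. IC50 as mean ± SEM of three biological replicates.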

MV4-11 [14] = assay: Cytotoxicity against human MV4-11 cells assessed as reduction in cell viability incubated for 24 hrs by celltiter-glo assay; assay type: functional, cell-based; settings: MV4-11, 24 h; method in brief: as §3
HEK-293T [15] = assay: Induction of pyroptosis in human HEK293T cells expressing CASP1 and GSDMD cotransfected with dTAG-CARD8ZUC and CARD8 FIIND S297A assessed as destabilization of DPP9-CARD8 ternary complex by measuring GSDMD clevage at 20 uM incubated for 6 hrs in presence of dTAG13 by immunoblot analysis; assay type: functional, cell-based
MV4-11 [16] = assay: Induction of pyroptosis in human MV4-11 cells assessed as GSDMD cleavage at 20 uM incubated for 24 hrs by immunoblot analysis; assay type: functional, cell-based; method in brief: as §1

Row | inhibition (Xaa-Pro aminopeptidase 1) [%] | Compound | Activity (RAW264.7) | Activity (THP-1 [1]) | Activity (OCI-AML2 [2]) | Activity (HEK-293T [3]) | Activity (THP-1 [4]) | Activity (MV4-11 [5]) | Activity (OCI-AML2 [6]) | Activity (OCI-AML2 [7]) | Activity (T-cell) | Activity (THP-1 [8]) | Activity (THP-1 [9]) | Activity (MV4-11 [10]) | Activity (BMDM) | Activity (THP-1 [11]) | Activity (THP-1 [12]) | IC50 (MV4-11 [13]) [nM] | IC50 (MV4-11 [14]) [nM] | Activity (HEK-293T [15]) | Activity (MV4-11 [16])
1 | 74 | COC(=O)[C@H](CC(C)C)NC(=O)[C@@H]1CCCN1C(=O)[C@@H](O)[C@H](N)CC(C)C | inactive | inactive | inactive | Active | Active | inactive | Active | Active | Active | Active | Active | Active | inactive | Active | inactive | > 20000 | 270 | Active | Active
2 | 96 | COC(=O)[C@@H]1CCCN1C(=O)[C@@H](O)[C@H](N)CC(C)C | inactive | inactive | inactive | Active | Active | inactive | Active | Active | Active | Active | Active | Active | inactive | Active | inactive | > 100000 | 2200 | Active | Active
